# Source: ChEMBL document CHEMBL5058577, “EUbOPEN Chemogenomics Library 2 (Multiplex)” (2022)
# System: HEK-293T
# Assay: Multiplex assay against HEK293T
# Type: toxicity, cell-based
# Details: human
# Procedure, shortened: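 Per cents of healthy-nucleus cells form the tubulin, mitochondrial-mass and membrane-permeability phenotype values. Live cells were stained at seeding with Hoechst33342, BioTracker Green Microtubule Cytoskeleton Dye, MitoTracker Red and Annexin V Alexa Fluor 680. After compound addition they were imaged on a CQ1 microscope at 37°C and 5% CO2, and CellPathfinder machine-learning gating split them into Hoechst high-intensity objects or normal cells, normal cells into healthy, pyknosed or fragmented nuclei, and pyknosed cells into mitotic or apoptotic.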
# [1] = 12 h, 1 µM, compound concentration 1 uM, replicate 1
# [2] = 12 h, 1 µM, compound concentration 1 uM, replicate 2
# [3] = 12 h, 10 µM, compound concentration 10 uM, replicate 1
# [4] = 12 h, 10 µM, compound concentration 10 uM, replicate 2
# [5] = 24 h, 1 µM, compound concentration 1 uM, replicate 1
# [6] = 24 h, 1 µM, compound concentration 1 uM, replicate 2
# [7] = 24 h, 10 µM, compound concentration 10 uM, replicate 1
# [8] = 24 h, 10 µM, compound concentration 10 uM, replicate 2
# [9] = 48 h, 1 µM, compound concentration 1 uM, replicate 1
# [10] = 48 h, 1 µM, compound concentration 1 uM, replicate 2
# [11] = 48 h, 10 µM, compound concentration 10 uM, replicate 1
# [12] = 48 h, 10 µM, compound concentration 10 uM, replicate 2
structure (smiles),measurement,setting,value
Cc1c(CC(=O)O)c2cccnc2n1Cc1ccc(S(C)(=O)=O)cc1C(F)(F)F [FEVIPIPRANT],Population Apoptotic (%),[1],27%
same,Population Fragmented Nuclei (%),[1],6%
same,Population Healthy Nuclei (%),[1],83%
same,Population Hoechst High Intensity Objects (%),[1],5%
same,Population Membrane Permeable-Phenotype (%),[1],0%
same,Population Mitochondria Different-Phenotype (%),[1],32%
same,Population Mitotic Cells (%),[1],72%
same,Population Normal (%),[1],94%
same,Population Pyknosed Nuclei (%),[1],9%
same,Population Tubulin-Different-Phenotype (%),[1],22%
same,Total Cell Count,[1],471
same,Population Apoptotic (%),[2],41%
same,Population Fragmented Nuclei (%),[2],7%
same,Population Healthy Nuclei (%),[2],79%
same,Population Hoechst High Intensity Objects (%),[2],7%
same,Population Mitochondria Different-Phenotype (%),[2],52%
same,Population Mitotic Cells (%),[2],58%
same,Population Normal (%),[2],92%
same,Population Pyknosed Nuclei (%),[2],12%
same,Population Tubulin-Different-Phenotype (%),[2],16%
same,Total Cell Count,[2],370
same,Population Apoptotic (%),[3],33%
same,Population Fragmented Nuclei (%),[3],5%
same,Population Healthy Nuclei (%),[3],80%
same,Population Hoechst High Intensity Objects (%),[3],6%
same,Population Membrane Permeable-Phenotype (%),[3],0%
same,Population Mitochondria Different-Phenotype (%),[3],46%
same,Population Mitotic Cells (%),[3],66%
same,Population Normal (%),[3],93%
same,Population Pyknosed Nuclei (%),[3],13%
same,Population Tubulin-Different-Phenotype (%),[3],29%
same,Total Cell Count,[3],417
same,Population Apoptotic (%),[4],52%
same,Population Fragmented Nuclei (%),[4],11%
same,Population Healthy Nuclei (%),[4],75%
same,Population Hoechst High Intensity Objects (%),[4],10%
same,Population Mitochondria Different-Phenotype (%),[4],66%
same,Population Mitotic Cells (%),[4],47%
same,Population Normal (%),[4],89%
same,Population Pyknosed Nuclei (%),[4],12%
same,Population Tubulin-Different-Phenotype (%),[4],32%
same,Total Cell Count,[4],303
same,Population Apoptotic (%),[5],22%
same,Population Fragmented Nuclei (%),[5],8%
same,Population Healthy Nuclei (%),[5],81%
same,Population Hoechst High Intensity Objects (%),[5],3%
same,Population Membrane Permeable-Phenotype (%),[5],1%
same,Population Mitochondria Different-Phenotype (%),[5],18%
same,Population Mitotic Cells (%),[5],77%
same,Population Normal (%),[5],96%
same,Population Pyknosed Nuclei (%),[5],10%
same,Population Tubulin-Different-Phenotype (%),[5],18%
same,Total Cell Count,[5],637
same,Population Apoptotic (%),[6],43%
same,Population Fragmented Nuclei (%),[6],7%
same,Population Healthy Nuclei (%),[6],82%
same,Population Hoechst High Intensity Objects (%),[6],4%
same,Population Membrane Permeable-Phenotype (%),[6],0%
same,Population Mitochondria Different-Phenotype (%),[6],37%
same,Population Mitotic Cells (%),[6],56%
same,Population Normal (%),[6],95%
same,Population Tubulin-Different-Phenotype (%),[6],14%
same,Total Cell Count,[6],457
same,Population Apoptotic (%),[7],33%
same,Population Fragmented Nuclei (%),[7],8%
same,Population Healthy Nuclei (%),[7],80%
same,Population Hoechst High Intensity Objects (%),[7],5%
same,Population Membrane Permeable-Phenotype (%),[7],0%
same,Population Mitochondria Different-Phenotype (%),[7],31%
same,Population Mitotic Cells (%),[7],66%
same,Population Normal (%),[7],94%
same,Population Pyknosed Nuclei (%),[7],10%
same,Population Tubulin-Different-Phenotype (%),[7],20%
same,Total Cell Count,[7],499
same,Population Apoptotic (%),[8],50%
same,Population Fragmented Nuclei (%),[8],9%
same,Population Healthy Nuclei (%),[8],81%
same,Population Hoechst High Intensity Objects (%),[8],11%
same,Population Mitochondria Different-Phenotype (%),[8],44%
same,Population Mitotic Cells (%),[8],50%
same,Population Normal (%),[8],88%
same,Population Pyknosed Nuclei (%),[8],8%
same,Total Cell Count,[8],334
same,Population Apoptotic (%),[9],16%
same,Population Fragmented Nuclei (%),[9],13%
same,Population Healthy Nuclei (%),[9],79%
same,Population Hoechst High Intensity Objects (%),[9],1%
same,Population Membrane Permeable-Phenotype (%),[9],2%
same,Population Mitochondria Different-Phenotype (%),[9],12%
same,Population Mitotic Cells (%),[9],83%
same,Population Normal (%),[9],98%
same,Population Pyknosed Nuclei (%),[9],7%
same,Population Tubulin-Different-Phenotype (%),[9],12%
same,Total Cell Count,[9],1065
same,Population Apoptotic (%),[10],20%
same,Population Fragmented Nuclei (%),[10],11%
same,Population Healthy Nuclei (%),[10],82%
same,Population Hoechst High Intensity Objects (%),[10],2%
same,Population Membrane Permeable-Phenotype (%),[10],0%
same,Population Mitochondria Different-Phenotype (%),[10],16%
same,Population Mitotic Cells (%),[10],79%
same,Population Normal (%),[10],97%
same,Population Pyknosed Nuclei (%),[10],6%
same,Population Tubulin-Different-Phenotype (%),[10],10%
same,Total Cell Count,[10],713
same,Population Apoptotic (%),[11],29%
same,Population Fragmented Nuclei (%),[11],14%
same,Population Healthy Nuclei (%),[11],78%
same,Population Hoechst High Intensity Objects (%),[11],4%
same,Population Membrane Permeable-Phenotype (%),[11],0%
same,Population Mitochondria Different-Phenotype (%),[11],24%
same,Population Mitotic Cells (%),[11],70%
same,Population Normal (%),[11],95%
same,Population Pyknosed Nuclei (%),[11],7%
same,Population Tubulin-Different-Phenotype (%),[11],14%
same,Total Cell Count,[11],794
same,Population Apoptotic (%),[12],45%
same,Population Healthy Nuclei (%),[12],77%
same,Population Hoechst High Intensity Objects (%),[12],7%
same,Population Membrane Permeable-Phenotype (%),[12],1%
same,Population Mitochondria Different-Phenotype (%),[12],22%
same,Population Mitotic Cells (%),[12],55%
same,Population Normal (%),[12],92%
same,Population Pyknosed Nuclei (%),[12],8%
same,Population Tubulin-Different-Phenotype (%),[12],17%
same,Total Cell Count,[12],491
